Screening results deposited in PubChem BioAssay by several laboratories.
This excerpt belongs to a sample that is enriched for hits.
Tb MetRS inh = Trypanosoma brucei MetRS inhibition. actives 0.4% (n = 360,000). purified T. brucei MetRS, ATP depletion, Kinase-Glo luminescence. inhibition, % at 11.9 µM;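 active = inhibition above a per-plate cutoff of the control wells' mean inhibition plus 3 SD, cut at about 5.5% in these data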;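 also: 0% = DMSO wells median and 100% = median of wells with control inhibitor compound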
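System: purified T. brucei MetRS enzyme / Detection: Kinase-Glo luciferase luminescence reporting remaining unconsumed ATP / Medium: HEPES buffer with MgCl2, KCl, DTT, spermine, BSA, pyrophosphatase / Replication: singlicate, one well per compound / Evaluation: percent inhibition relative to median high and low control wells / Schedule: 2 h aminoacylation at 25 °C after 15 min preincubation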
UPR CHOP act = activators of apoptotic arm of unfolded protein response (CHOP) | actives 0.34% (n = 330,000) | AID 449763 | CHO-CHOP luciferase reporter, UPR activation, luminescence; percent of tunicamycin response over DMSO baseline | activation, % at 10 µM;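 active = at 10 µM dose, activation of 40% or more, normalized to positive control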;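 also: 100% = tunicamycin at 10 µg/mL and 0% = DMSO alone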
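Evaluation: % reporter activation, DMSO baseline versus tunicamycin full activation; System: CHO-CHOP luciferase reporter cell line; Input: 500 cells/well; Incubation: 6 h compound treatment, 37 °C; Measured by: Steady-Glo luciferase luminescence; Dosing: one dose, 10 µM in 0.5% DMSO; Buffer or medium: F12 medium, 10% FBS; Benchmarks: positive tunicamycin 10 µg/mL, negative DMSO alone.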
XBP1 UPR activ = activators of adaptive arm of unfolded protein response (XBP1); CHO-XBP1 luciferase reporter, IRE1-XBP1 UPR activation, luminescence; percent of tunicamycin response, DMSO as zero; AID 463104; activation, % at 20 µM; actives 0.33% (n = 330,000);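 active = versus positive control, 20 µM dose yields 30% or more activation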;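 also: 100% = tunicamycin at 10 µg/mL and 0% = DMSO only wells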
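Material: CHO-XBP1 cells stably carrying IRE1-XBP1-driven luciferase reporter / Amount: 1000 cells per well / Compound: 20 µM, 1% DMSO / Times: 6 h treatment, 37 °C / Detection: luciferase luminescence / Measure: % activation of reporter signal versus tunicamycin and DMSO controls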
CHOP inh = CHOP inhibition in unfolded protein response. CHO-K1 CHOP-promoter luciferase, tunicamycin-induced, 15-18 h. inhibition, % at 10 µM. actives 3.8% (n = 220,000). AID 2732;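 active = compounds that reduced the stress-induced luciferase reporter signal by more than about 70% of percent inhibition, limit read from the data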;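 also: 0% = tunicamycin plus vehicle and 100% = wells without tunicamycin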
V-ATPase pH = yeast V-ATPase proton transport regulation by pHLuorin; S. cerevisiae, pHLuorin cytosolic pH fluorescence; response, % at 10 µM; actives 0.37% (n = 350,000); AID 504577; in the data active = response mostly above about 7.3%, no sharp cut-off; inactive = mostly below about 5.4%; also: actives read high
An asterisk follows results filed as active.

`O=[N+]([O-])c1ccc(/C=N/n2c(-c3ccccc3)n[nH]c2=S)cc1` gave Tb MetRS inh 0, UPR CHOP act 0, XBP1 UPR activ -2 and V-ATPase pH -1.
For CCc1nc(SCC(=O)Nc2c(C)nn(C)c2C)c2cnn(-c3ccccc3)c2n1 the results were CHOP inh 90*.
`COc1ccc(CC2(CO)CCN(Cc3cc4ccccc4o3)CC2)cc1` gave Tb MetRS inh 0, UPR CHOP act -3, XBP1 UPR activ -1, CHOP inh 33 and V-ATPase pH -2.
O=C(N/N=C/c1cc(Cl)ccc1O)C(=O)Nc1ccccc1OC(F)(F)C(F)F was read as Tb MetRS inh 0, CHOP inh 78* and V-ATPase pH 2.
Screening CSc1nc(N2CCOCC2)c2c(c1C#N)CCCCC2 returned Tb MetRS inh 0, UPR CHOP act -1, XBP1 UPR activ -7, CHOP inh 73* and V-ATPase pH 2.
`COc1cc(C(=O)NCc2ccc(-c3nc4ccccc4s3)cc2)cc(OC)c1OC` gave Tb MetRS inh 0, UPR CHOP act 5, XBP1 UPR activ 0, CHOP inh 54 and V-ATPase pH -2.
For COc1cccc(-c2noc(CCCC(=O)Nc3ccc(C(N)=O)cc3)n2)c1 the results were Tb MetRS inh 0, UPR CHOP act 1, XBP1 UPR activ -2, CHOP inh 2 and V-ATPase pH 17*.
`CCCC(=O)Nc1ccccc1-c1nnn(CC(=O)Nc2ccc(OCC)cc2)n1` gave Tb MetRS inh 0, UPR CHOP act -1, XBP1 UPR activ -2, CHOP inh 80* and V-ATPase pH 2.
`COc1cc(CNC(=O)c2cc(-c3ccc(F)cc3OC)n[nH]2)cc(OC)c1` gave Tb MetRS inh 0.
`S=C(NCCc1ccccc1)N1CCc2ccccc2C1` gave Tb MetRS inh 0, UPR CHOP act 5, XBP1 UPR activ -2 and CHOP inh -8.
For C#CCSc1nc2[nH]ncc2c(=O)[nH]1 the results were Tb MetRS inh 0, UPR CHOP act -1, XBP1 UPR activ -2 and CHOP inh 9.
`COCCn1c(SCC(=O)Nc2ccc(F)cc2)nc2c(oc3ccccc32)c1=O` gave Tb MetRS inh 0, UPR CHOP act -1, XBP1 UPR activ 1, CHOP inh 84* and V-ATPase pH 3.
CCOC(=O)c1c(NC(=O)COC(=O)Cn2cnc3ccccc32)sc2c1CCC(C)C2 (stereo not drawn) was read as Tb MetRS inh -1, CHOP inh 72* and V-ATPase pH -4.
`CCNC(=S)Nc1scc(-c2ccccc2)c1C(=O)OCC` gave Tb MetRS inh -1, UPR CHOP act 1, XBP1 UPR activ -1, CHOP inh -5 and V-ATPase pH -2.
Cc1cc(Nc2ccc(Cl)cc2)n(-c2cccc(Cl)c2)n1 was read as Tb MetRS inh -1, UPR CHOP act -2, XBP1 UPR activ 0, CHOP inh 72* and V-ATPase pH -3.
Cc1ccccc1OCc1nc2ccccc2c(=O)n1/N=C/c1c[nH]c2ccccc12 was read as Tb MetRS inh 0, UPR CHOP act 1, XBP1 UPR activ -1, CHOP inh 88* and V-ATPase pH 5.
For Cc1c(Cl)ccc2c(C(=O)NC(C)c3ccncc3)cc(-c3ccncc3)nc12 (stereo not drawn) the results were UPR CHOP act 2, XBP1 UPR activ 4 and CHOP inh 79*.
`COC(=O)C1=C(C)N(Cc2ccccc2)C(=NCCCCO)N[C@H]1CCc1ccccc1` gave Tb MetRS inh 0, UPR CHOP act 0, XBP1 UPR activ -2 and V-ATPase pH 0.
Screening CC(Cl)C(=O)NC(=O)NC12CC3CC(CC(C3)C1)C2 (stereo not drawn) returned Tb MetRS inh 0, UPR CHOP act 2, XBP1 UPR activ 2, CHOP inh 12 and V-ATPase pH -1.
For Cc1cccc(C)c1NC(=O)CSc1nc(COc2ccccc2)nc2ccccc12 the results were Tb MetRS inh 0, UPR CHOP act 0, XBP1 UPR activ 2, CHOP inh 88* and V-ATPase pH -1.
Cc1ccc(C(=O)NNC2=Nc3cccc4cccc2c34)cc1 was read as Tb MetRS inh 0, UPR CHOP act 5, XBP1 UPR activ 2, CHOP inh 89* and V-ATPase pH 4.
CCCc1nc2oc3c(OC)ncnc3c2c2c1COC(C)(C)C2 was read as Tb MetRS inh -1, UPR CHOP act 1, XBP1 UPR activ 1, CHOP inh 82* and V-ATPase pH 7.
For COc1ccc(C(=O)c2coc(-c3ccccc3C(=O)O)c2C(=O)O)cc1 the results were Tb MetRS inh -1, UPR CHOP act 1, XBP1 UPR activ 1, CHOP inh -1 and V-ATPase pH 1.
Screening COc1ccc(C(=O)C[C@@H]2OC[C@H](C(C)C)N2S(=O)(=O)c2ccc(C)cc2)cc1OC returned Tb MetRS inh -1.
Screening CCC(C(=O)NC1CCCC1)N(Cc1ccc2c(c1)OCO2)C(=O)c1snc(C(N)=O)c1N (stereo not drawn) returned Tb MetRS inh 0, UPR CHOP act -2, XBP1 UPR activ -2, CHOP inh 7 and V-ATPase pH -4.
`CC(=O)N1CC(=O)N=C1SCC(=O)Nc1nc(-c2ccccc2)c(-c2ccccc2)s1` gave Tb MetRS inh -2, UPR CHOP act 8, XBP1 UPR activ 16, CHOP inh 49 and V-ATPase pH -3.
O=C(CSc1nc2ccccc2c(=O)n1-c1ccccc1)N1CCCc2ccccc21 was read as Tb MetRS inh -2, UPR CHOP act 2, XBP1 UPR activ 2, CHOP inh 13 and V-ATPase pH 2.
For COc1cc(C(=O)Sc2ccc(C)cc2)cc(OC)c1OC the results were Tb MetRS inh -1, UPR CHOP act 20, XBP1 UPR activ 5, CHOP inh 82* and V-ATPase pH 2.
For Cc1nc2ccccc2n1CCc1nc2c3ccccc3nc(SCC(=O)NCc3ccco3)n2n1 the results were Tb MetRS inh 0, UPR CHOP act 1, XBP1 UPR activ 0, CHOP inh 72* and V-ATPase pH -2.
CCn1c2ccccc2c2cc(NC(=O)N3CCCCC3)ccc21 was read as Tb MetRS inh 0 and V-ATPase pH -3.
O=C(COc1ccc(/C=C\[N+](=O)[O-])cc1)N1CCOCC1 was read as Tb MetRS inh 0, UPR CHOP act 3, XBP1 UPR activ 2, CHOP inh 85* and V-ATPase pH 1.
`CCCCCc1ccc(OCCCC[n+]2cccc(C)c2)c(CCCCC)c1` gave Tb MetRS inh -1, UPR CHOP act -2, XBP1 UPR activ 6, CHOP inh 89* and V-ATPase pH -1.
For CCCCCCCCNC(CO)(CO)CO the results were Tb MetRS inh 0, UPR CHOP act 0, XBP1 UPR activ -4, CHOP inh 8 and V-ATPase pH -4.
